The values below come from ChEMBL document CHEMBL1123658, “1-(2-pyridinyl)piperazine derivatives with antianaphylactic, antibronchospastic, and mast cell stabilizing activities” (J Med Chem, 1987).

For data set [1], the system named is Rattus norvegicus. The experiment in a line: Rat PCA Test(50% inhibition of spot areas)in the female albino rats after (ip) administration in 10% aqueous acacia gum; value ranges from 14-22. In kind it is functional. The settings on record: read-out: ID50 (the source's name). An outline of the steps: (§1)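 Female albino rats (200–250 g) received intradermal ventral injections of rat anti-egg-albumin antiserum; donors were raised with egg albumin im plus H. pertussis ip, and serum was taken at 12 days. 24 h later, compound was given ip in 10% acacia gum (10 mL/kg), 10 rats/group. Challenge 30 min later was iv 0.3% egg albumin plus 1% Evans blue. Blued areas were measured 30 min after challenge.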

Data set [2] relates to Rattus norvegicus. The data set is described as follows: Inhibition of mast cell degranulation was assessed in female albino rats at a dose of 42 umol/kg iv. In kind it is functional.
Data set [3] is described as follows: In vivo toxic effect was determined in mouse after intraperitoneal administration with 10% aqueous acacia gum; value ranges from 0.50-0.84. In kind it is toxicity, organism-based. The settings on record: ip. An outline of the steps: (§2)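 Female albino mice (20-30 g), 10 animals per dose, dosed intraperitoneally with compound in solution or suspension; compounds tested as salts unless noted. Mortality was recorded over 7 days.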

The nature of data set [4]: In vivo toxic effect was determined in mouse after oral administration with 10% aqueous acacia gum; value ranges from 0.77-1.28. In kind it is toxicity, organism-based. In outline:
(§3)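 Female albino mice, 20-30 g. Compound given orally as solution or suspension in 10% aqueous acacia gum, 10 animals per dose. Deaths recorded over 7 days.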

The test system of data set [5] is Rattus norvegicus. The experiment in a line: Rat PCA Test(50% inhibition of spot areas)in the female albino rats after (ip) administration in 10% aqueous acacia gum; value ranges from 34-42. In kind it is functional. The settings on record: read-out: ID50 (the source's name). An outline of the steps:
as §1

Data set [6] is described as follows: In vivo toxic effect was determined in mouse after intraperitoneal administration with 10% aqueous acacia gum; value ranges from 0.61-0.99. In kind it is toxicity, organism-based. The settings on record: ip. An outline of the steps: as §2
The test system of data set [7] is Rattus norvegicus. The experiment in a line: Inhibition of mast cell degranulation was assessed in female albino rats at a dose of 26 umol/kg iv. In kind it is functional.
A further data set has as its system Cavia porcellus. The experiment in a line: Antibronchospatic activity determined by histamine stimulated bronchospasm inhibition in guinea pigs after(i.v.) administration. In kind it is functional, Bronchiole. In outline:
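Guinea pigs, Konzett–Rössler preparation. Bronchospasm was induced with histamine. Compound was given iv (1 mL/kg) 1 min before the agonist, dissolved in saline or saline with slight excess HCl or CH3SO3H (pH 3.5–4). Three doses were tested in duplicate, chosen to give 20–90% inhibition. ID75 was read graphically from log dose–response curves.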

Data set [8] in a line: In vivo toxic effect was determined in mouse after intraperitoneal administration with 10% aqueous acacia gum; value ranges from 0.27-0.50. In kind it is toxicity, organism-based. The settings on record: ip. An outline of the steps:
as §2

Data set [9] in a line: In vivo toxic effect was determined in mouse after oral administration with 10% aqueous acacia gum; value ranges from 0.53-0.84. In kind it is toxicity, organism-based.
Data set [10] concerns Rattus norvegicus. The data set is described as follows: Rat PCA Test(50% inhibition of spot areas)in the female albino rats after oral administration in 10% aqueous acacia gum. The settings on record: read-out: ID50 (the source's name). In kind it is functional. In outline: (§4)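 Female rats (200-250 g) were passively sensitized by ventral intradermal anti-egg-albumin antiserum. This was raised in rats by intramuscular 1% egg albumin plus ip H. pertussis vaccine, with serum taken at 12 days. After 24 h, groups of 10 were dosed orally with compound or vehicle (10 mL/kg). At 60 min, iv challenge used 0.3% egg albumin with 1% Evans blue. Blued areas were measured after 30 min.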

The test system of data set [11] is Rattus norvegicus. The data set is described as follows: Rat PCA Test(50% inhibition of spot areas)in the female albino rats after (ip) administration in 10% aqueous acacia gum;Value ranges from(44-250). In kind it is functional. The following applies: read-out: ID50 (the source's name). In outline:
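Antiserum came from female rats given 1% egg albumin in 0.9% NaCl intramuscularly plus Haemophilus pertussis vaccine (2 × 10^10 organisms) intraperitoneally, and was collected 12 days later. Recipient rats (200-250 g) got it intradermally at a ventral site. After 24 h, groups of 10 received vehicle or compound ip. At 30 min they were challenged iv with 0.3% egg albumin plus 1% Evans blue. Blued skin areas were measured 30 min later.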

The subject of a further data set is Mus musculus. The data set is described as follows: In vivo toxic effect was determined in mouse after intraperitoneal administration with 10% aqueous acacia gum; NA means poorly absorbed. In kind it is toxicity, organism-based. The settings on record: ip. In outline: as §2
Data set [12] in a line: In vivo toxicity in mouse after oral administration with 10% aqueous acacia gum. In kind it is organism-based. In outline:
as §3

The test system of data set [13] is Rattus norvegicus. The experiment in a line: Rat PCA Test(50% inhibition of spot areas)in the female albino rats after (ip) administration in 10% aqueous acacia gum; value ranges from 66-231. In kind it is functional. The settings on record: read-out: ID50 (the source's name). In outline: as §1
The nature of data set [14]: In vivo toxic effect was determined in mouse after oral administration with 10% aqueous acacia gum; value ranges from 1.19-2.07. In kind it is toxicity, organism-based. An outline of the steps:
as §3

A short description of data set [15]: In vivo toxic effect was determined in mouse after intraperitoneal administration with 10% aqueous acacia gum; value ranges from 0.89-1.63. In kind it is toxicity, organism-based. The following applies: ip. An outline of the steps: as §2
Data set [16] can be described thus: In vivo toxic effect was determined in mouse after intraperitoneal administration with 10% aqueous acacia gum; value ranges from 1.02-1.35. The following applies: ip. In kind it is toxicity, organism-based. An outline of the steps:
as §2

Data set [17] deals with Rattus norvegicus. The data set is described as follows: Rat PCA Test(50% inhibition of spot areas)in the female albino rats after (ip) administration in 10% aqueous acacia gum. In kind it is functional. The following applies: read-out: ID50 (the source's name). An outline of the steps: as §1
Data set [18] in a line: In vivo toxic effect was determined in mouse after oral administration with 10% aqueous acacia gum;Value ranges from(5.68-7.37). In kind it is toxicity, organism-based. An outline of the steps: as §3
For data set [19], the system named is Rattus norvegicus. The experiment in a line: Rat PCA Test(50% inhibition of spot areas)in the female albino rats after (ip) administration in 10% aqueous acacia gum; value ranges from 213-612. In kind it is functional. The settings on record: read-out: ID50 (the source's name). In outline:
as §1

Data set [20] is described as follows: In vivo toxic effect was determined in mouse after intraperitoneal administration with 10% aqueous acacia gum; value ranges from 0.88-1.56. In kind it is toxicity, organism-based. The settings on record: ip. An outline of the steps:
as §2

Data set [21] can be described thus: In vivo toxic effect was determined in mouse after oral administration with 10% aqueous acacia gum; value ranges from 0.41-0.93. In kind it is toxicity, organism-based.
Data set [22] is described as follows: In vivo toxic effect was determined in mouse after intraperitoneal administration with 10% aqueous acacia gum; value ranges from 0.28-0.52. In kind it is toxicity, organism-based. The following applies: ip. An outline of the steps: as §2
Data set [23] is described as follows: In vivo toxic effect was determined in mouse after intraperitoneal administration with 10% aqueous acacia gum; value ranges from 0.53-0.97. In kind it is toxicity, organism-based. The settings on record: ip. In outline: as §2
The subject of data set [24] is Rattus norvegicus. The data set is described as follows: Rat PCA Test(50% inhibition of spot areas)in the female albino rats after oral administration in 10% aqueous acacia gum; value ranges from 88-129. The following applies: read-out: ID50 (the source's name). In kind it is functional. In outline: as §4
Data set [25] is described as follows: In vivo toxic effect was determined in mouse after oral administration with 10% aqueous acacia gum; value ranges from 0.66-1.27. In kind it is toxicity, organism-based.
Data set [26] concerns Rattus norvegicus. The data set is described as follows: Inhibition of mast cell degranulation was assessed in female albino rats at a dose of 22 umol/kg iv. In kind it is functional.
Data set [27] deals with Rattus norvegicus. The experiment in a line: Rat PCA Test(50% inhibition of spot areas)in the female albino rats after (ip) administration in 10% aqueous acacia gum; value ranges from 23-40. In kind it is functional. The settings on record: read-out: ID50 (the source's name). An outline of the steps:
as §1

As to `Cc1cc(C)c(C)c(NC(=O)CCN2CCN(c3ccccn3)CC2)c1C.Cl.Cl`, in the data set on Rattus norvegicus [1], the ED50 is 18 µmol/kg. Also, the inhibition in vivo (as a rule, the change of the read-out against control, counted positive when it falls) at 42 µmol/kg with Rattus norvegicus [2] was 2%. Also, in data set [3], the LD50 (usually the dose expected to kill half of the subjects tested) came to 570 µmol/kg.
With `CCOc1ccc(NC(=O)CCN2CCN(c3ccccn3)CC2)cc1.Cl.Cl`, the 50% lethal dose (LD50) in data set [4] came to 920 µmol/kg; in [6], 690 µmol/kg. Further, the ED50 with Rattus norvegicus [5] worked out at 37 µmol/kg. In addition, the inhibition in vivo at 26 µmol/kg with Rattus norvegicus [7] came out at 0%. The ID75 with Cavia porcellus was determined as 0.14 µM/kg.
Consider `COc1cccc(N2CCN(CCC(=O)Nc3ccccc3N)CC2)n1.Cl.Cl`, for which the LD50 in [8] was 370 µmol/kg; in [9], 670 µmol/kg. For the same compound, the ID75 in the data set with Cavia porcellus turned out to be 108 µM/kg.
`Cl.Cl.NC(=O)c1ccc(NC(=O)CCN2CCN(c3ccccn3)CC2)cc1`: the ED50 is over 212 µmol/kg with Rattus norvegicus [10] and 124 µmol/kg in the data set on Rattus norvegicus [11]. The LD50 entry with Mus musculus was “Not Active”; in data set [12] it was over 6400 µmol/kg. In addition, the ID75 in the data set on Cavia porcellus turned out to be 0.3 µM/kg.
Consider `CCC(=O)Nc1ccc(NC(=O)CCN2CCN(c3ccccn3)CC2)cc1.Cl.Cl`, for which the ED50 in the data set on Rattus norvegicus [13] was 147 µmol/kg. The compound also came in with an ID75 in the data set with Cavia porcellus of 0.23 µM/kg. Further, the 50% lethal dose (LD50) in data set [14] came to 1530 µmol/kg; in data set [15], 1050 µmol/kg.
As to `COc1cccc(NC(=O)CCN2CCN(c3ccccn3)CC2)c1.Cl.Cl`, the median lethal dose (LD50) in data set [16] was determined as 1180 µmol/kg; in data set [18], 7100 µmol/kg. In addition, the ID75 with Cavia porcellus is 0.56 µM/kg. Also, the ED50 in the data set with Rattus norvegicus [17] is over 118 µmol/kg.
`C=CCOC(=O)CCN1CCN(c2ccccn2)CC1.Cl.Cl`: the ED50 turned out to be 330 µmol/kg in the data set with Rattus norvegicus [19] and 11.5 µmol/kg with Rattus norvegicus [10]. Moreover, the LD50 in data set [20] was 1030 µmol/kg; in data set [12], over 8610 µmol/kg.
For the compound `Cl.Cl.N#Cc1ccc(NC(=O)CCN2CCN(c3ccccn3)CC2)cc1`, the figures for the 50% lethal dose (LD50) in [21] and in [22] were 620 µmol/kg and 390 µmol/kg, respectively. For the same compound, the ID75 with Cavia porcellus came to 0.64 µM/kg. Besides, the ED50 in the data set with Rattus norvegicus [17] was over 39 µmol/kg.
With `CCOC(=O)c1ccc(NC(=O)CCN2CCN(c3ccccn3)CC2)cc1.Cl.Cl`, the LD50 in data set [23] was determined as 660 µmol/kg; in [25], 920 µmol/kg. The ED50 was 107 µmol/kg in the data set with Rattus norvegicus [24] and 30 µmol/kg with Rattus norvegicus [27]. The compound also gave an inhibition in vivo at 22 µmol/kg with Rattus norvegicus [26] of 83%. Further, the ID75 in the data set on Cavia porcellus was determined as 0.17 µM/kg.
